In the library only some 1.8% were active in any assay of this set; here they are far more common.
SUMO1-SIM PPI = modulators of SUMO1 protein-protein interactions, primary screen, biochemical, uHTS; inhibition, % at 20 µM; SUMO1 binding to a labelled peptide, TR-FRET, 1 h; 360,000 tested, 0.33% active; Small ubiquitin-related modifier 1 (Homo sapiens), P63165; in the data active = inhibition above about 37%
DNMT1 block = human DNMT1 methyltransferase inhibitors, primary screen, biochemical, molecular beacon, fluorescence, HinP1I cleavage, uHTS; DNA (cytosine-5)-methyltransferase 1 (Homo sapiens), P26358; inhibition (reported as % activation of signal), % at 10 µM; 360,000 tested, 0.83% active; in the data active = inhibition above about 50%
Target sequence (P26358 504-1616 limits assumed): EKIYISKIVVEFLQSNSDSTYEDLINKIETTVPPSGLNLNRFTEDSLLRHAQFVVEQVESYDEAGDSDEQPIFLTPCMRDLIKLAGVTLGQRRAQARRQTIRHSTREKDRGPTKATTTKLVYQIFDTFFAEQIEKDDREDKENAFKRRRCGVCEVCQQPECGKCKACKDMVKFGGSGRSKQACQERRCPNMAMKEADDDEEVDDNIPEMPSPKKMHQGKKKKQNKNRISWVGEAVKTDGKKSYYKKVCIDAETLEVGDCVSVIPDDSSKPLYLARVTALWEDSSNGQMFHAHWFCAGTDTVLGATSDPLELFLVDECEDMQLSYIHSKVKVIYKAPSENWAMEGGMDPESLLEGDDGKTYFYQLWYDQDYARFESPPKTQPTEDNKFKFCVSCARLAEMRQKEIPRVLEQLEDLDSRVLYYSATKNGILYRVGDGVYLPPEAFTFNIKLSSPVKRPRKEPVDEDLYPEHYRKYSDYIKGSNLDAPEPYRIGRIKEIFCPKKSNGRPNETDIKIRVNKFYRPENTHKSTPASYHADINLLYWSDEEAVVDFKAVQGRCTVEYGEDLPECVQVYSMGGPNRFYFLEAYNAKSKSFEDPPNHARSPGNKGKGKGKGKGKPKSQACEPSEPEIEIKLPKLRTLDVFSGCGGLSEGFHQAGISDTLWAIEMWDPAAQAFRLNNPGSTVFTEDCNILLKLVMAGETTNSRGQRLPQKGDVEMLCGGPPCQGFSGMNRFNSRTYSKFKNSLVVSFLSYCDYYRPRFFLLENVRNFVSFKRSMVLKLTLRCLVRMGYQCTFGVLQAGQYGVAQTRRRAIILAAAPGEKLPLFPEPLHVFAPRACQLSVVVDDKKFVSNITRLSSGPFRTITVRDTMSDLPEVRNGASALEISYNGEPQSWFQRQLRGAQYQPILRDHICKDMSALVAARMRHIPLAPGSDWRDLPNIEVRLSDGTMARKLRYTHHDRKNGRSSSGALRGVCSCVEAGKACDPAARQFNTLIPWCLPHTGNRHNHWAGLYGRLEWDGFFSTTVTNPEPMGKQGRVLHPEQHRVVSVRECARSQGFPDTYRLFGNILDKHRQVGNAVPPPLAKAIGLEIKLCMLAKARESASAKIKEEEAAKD
LMPTP block = LMPTP phosphatase inhibitors, primary screen, biochemical, fluorescence intensity, uHTS; Low molecular weight phosphotyrosine protein phosphatase (Homo sapiens), P24666; recombinant LMPTP-A, OMFP fluorogenic substrate; inhibition, % at 20 µM; 360,000 tested, 0.22% active; AID 651560, 2012;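 active = compounds that cut the enzyme signal by at least half of the control window in the single-dose screen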
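Test system – LMPTP-A enzyme · Amount – LMPTP-A at 0.625 nM final in the reaction · Buffer or medium – Bis-Tris pH 6.0, DTT, detergent · Reagent – OMFP 400 µM · Doses – single 20 µM dose · Schedule – reaction 50 min, room temperature, dark · Detection – fluorescence intensity of OMFP turnover product · Evaluation – percent inhibition versus substrate-only and uninhibited controls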
HKDC1 inhibitor = HKDC1 hexokinase inhibitors, primary screen, biochemical, fluorescence, uHTS; inhibition, % at 20 µM; Q2TB90; recombinant HKDC1, G6PDH/diaphorase resazurin coupled fluorescence; 340,000 tested, 0.16% active;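 active = inhibition above about 35% when tested at 20 µM, limit read from the data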
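Incubation: 90 min at room temperature in dark / Material: recombinant HKDC1 (HK5) hexokinase enzyme, produced in-house / Quantity: enzyme 5 µg/mL final / Compound: one dose of 20 µM, 1% DMSO / Reagent: glucose and ATP substrates / Buffer or medium: Tris pH 8.0 buffer with MgCl2, Tween-20, BSA, BME / Technique: resorufin fluorescence at 613 nm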
Scp-1 inhibitor = Scp-1 phosphatase inhibitors, primary screen, biochemical, colorimetric, uHTS. 340,000 tested, 0.88% active. Carboxy-terminal domain RNA polymerase II polypeptide A small phosphatase 1 (Homo …. inhibition, % at 20 µM. AID 493091, 2011. Recombinant Scp1, phosphopeptide, malachite green phosphate absorbance;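 active = inhibition above about 50% at 20 µM, limit read from the data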
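Test system – truncated SCP-1 phosphatase (76-261aa) · Reagent – Phosphorylated 17-residue peptide substrate · Incubation – 45 min room-temperature reaction, 5 min colour, 30 min stabiliser · Detection – colorimetric phosphate reagent with accelerator and stabiliser, absorbance at 630 nm · Measure – % inhibition at 20 µM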
STEP inh = STEP phosphatase inhibitors, primary screen, biochemical, fluorescence intensity, uHTS | AID 588621, 2011 | 360,000 tested, 0.25% active | Tyrosine-protein phosphatase non-receptor type 5 (Homo sapiens), P54829 | inhibition, % at 20 µM | recombinant STEP, OMFP fluorogenic substrate;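 active = inhibition at 20 µM, scaled per plate between control wells, above about 37%, limit read from the data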
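Assay system: isolated STEP enzyme. Buffer or medium: pH 6.0 Bis-Tris with DTT and Tween 20. Also added: fluorogenic phosphatase substrate OMFP at 25 µM final. Dosing: 20 µM, 1% DMSO. Timing: 20 min reaction, room temperature, in the dark. Measured by: fluorescence intensity, excitation 480 nm, emission 540 nm. Evaluation: normalized % inhibition.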
Scp-1 conf = Scp-1 phosphatase inhibitors, retest, confirmation, biochemical, colorimetric, single concentration. AID 540281, 2011. inhibition, % at 20 µM. recombinant SCP-1 catalytic domain, phosphate release, malachite green absorbance. 2,500 tested, 61% active. shares compounds with Scp-1 inhibitor
MG interference = colorimetric readout interference by compounds, confirmation, artefact control for Scp-1 inhibitor project, biochemical, single concentration | shares compounds with Scp-1 inhibitor | Colorimetric interference counterscreen, malachite green absorbance 630 nm | apparent inhibition (interference), % at 20 µM | 2,500 tested, under 10 active;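 also: compounds added after enzyme reaction finished so only phosphate colour detection is probed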
Scp-1 Tm shift = Scp-1 binding by thermal shift, confirmation, orthogonal assay for Scp-1 inhibitor project, biophysical, differential scanning fluorimetry; shares compounds with Scp-1 inhibitor; Recombinant SCP1, Sypro Orange thermal shift Tm; thermal shift relative to vanadate control, % at 40 µM; 1,500 tested, 25% active;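 active = substances whose mean melting-temperature shift, as a percentage of the reference inhibitor's shift, reaches about 5.3%, limit read from the data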
Each line names hits and unclear results; the compound was inactive in the other large screens (follow-up assays come after a bar, where shown).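 The calls were made as follows, unless noted: active = inhibition of at least 30% at 20 µM; inactive = the rest.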

O=C(NCc1ccccc1OC(F)(F)F)C1CCC(=O)N(Cc2cccc(F)c2)C1 (stereo not drawn)	none
CCOC(=O)/C=C1\CN(CCC(C)C)S(=O)(=O)c2ccccc21	Scp-1 inhibitor 59.1 | Scp-1 conf 31.1 | MG interference inactive | Scp-1 Tm shift inactive
CCOC(=O)/C=C1\CN(C(C)c2ccccc2)S(=O)(=O)c2ccccc21 (stereo not drawn)	Scp-1 inhibitor 84.2 | Scp-1 conf 45.6 | MG interference inactive | Scp-1 Tm shift inactive
C=CCNc1nc(NCCCN2CCCC2=O)c2sc(-c3ccccc3)cc2n1	none (no result: HKDC1 inhibitor, Scp-1 inhibitor)
COc1ccc(NC(=O)Nc2ccc(N(C)C)cc2)cc1	Scp-1 inhibitor 57 | Scp-1 conf inactive | MG interference inactive
CC(=O)OCC(=O)Nc1ccc([N+](=O)[O-])cc1Cl	none
CC(C)(C)C(=O)Cn1ncc(Cl)c(Cl)c1=O	none
CC1=CC(C)(C)N2C(=O)C3(C(C#N)=C(N)Oc4cc(O)ccc43)c3c(C)c(C)cc1c32 (stereo not drawn)	none
COc1ccc(OCCC(=O)OCC(=O)NCc2ccco2)cc1	Scp-1 inhibitor 86 | Scp-1 conf 72 | MG interference inactive | Scp-1 Tm shift inactive
O=C(CCCC(=O)Nc1cccc(Br)c1)N/N=C/c1cc([N+](=O)[O-])ccc1O	Scp-1 inhibitor 55.9 | Scp-1 conf 67.0 | MG interference inactive | Scp-1 Tm shift 7.4
COC(=O)c1c(C)[nH]c(C(=O)NCc2ccco2)c1C	none
CC(=O)OCC1=C(C(=O)O)N2C(=O)C(NC(=O)C(C)Cn3nc(C)c(Cl)c3C)C2SC1 (stereo not drawn)	Scp-1 inhibitor 53 | Scp-1 conf 67 | MG interference inactive | Scp-1 Tm shift inactive
Fc1ccccc1Sc1ccccc1CNC1=NCCN1	Scp-1 inhibitor 97 | Scp-1 conf 84 | MG interference inactive | Scp-1 Tm shift inactive
C=C1CCC2[C@](C)(CO)[C@H](O)CC[C@@]2(C)[C@@H]1C/C=C1\C(=O)OC[C@H]1O (stereo partly drawn)	none
O=C(Nc1nc(-c2ccco2)c(-c2ccco2)s1)C1CC(=O)N(c2ccc3c(c2)OCCO3)C1 (stereo not drawn)	DNMT1 block 72.4, Scp-1 inhibitor 81.6 | Scp-1 conf 56.6 | MG interference inactive | Scp-1 Tm shift 13.0
CC1CCN(S(=O)(=O)c2ccc(NC(=O)Cc3cccs3)cc2)CC1	Scp-1 inhibitor 77.3 | Scp-1 conf 59.9 | MG interference inactive | Scp-1 Tm shift 5.8
N#Cc1cc2ccccc2n2nnnc12	none
c1ccc(Sc2cccc3ccccc23)c(CNC2=NCCN2)c1	none
C[C@H](CO)N1C[C@H](C)[C@@H](CN(C)Cc2ccc(C(=O)O)cc2)Oc2c(NC(=O)c3ccncc3)cccc2C1=O	Scp-1 inhibitor 54.4 | Scp-1 conf inactive | MG interference inactive
CCOC(=O)NN1C(=O)c2ccccc2NC1(C)C	Scp-1 inhibitor 72.4 | Scp-1 conf inactive | MG interference inactive
COc1ccc(OCC(=O)NNC(=O)c2ccccc2OCc2c(C)noc2C)cc1	none
CC(=O)Nc1ccc(S(=O)(=O)NC(C)(C#N)C2CC2)cc1 (stereo not drawn)	none
CCOC(=O)c1[nH]c(C)c(C(=O)NCc2ccco2)c1C	Scp-1 inhibitor 64 | Scp-1 conf inactive | MG interference inactive
CCC(C)(C)n1nnnc1C(c1ccc(C)cc1)N1CCN(Cc2ccc3c(c2)OCO3)CC1 (stereo not drawn)	Scp-1 inhibitor 65.8 | Scp-1 conf inactive | MG interference inactive
O=C(COc1ccc2c(c1)oc(=O)c1ccccc12)NCCN1CCOCC1	none
CSCCC(c1nc2ccccc2[nH]1)n1c(-c2cc(C(F)(F)F)cc(C(F)(F)F)c2)nc2ccccc21 (stereo not drawn)	none (no result: DNMT1 block, HKDC1 inhibitor, Scp-1 inhibitor, STEP inh)
O=C(CCl)Nc1ccc(N=Nc2ccccc2)cc1	none
COc1ccc(CN2CCN(Cc3c[nH]c4ccccc34)CC2CCO)c(F)c1 (stereo not drawn)	none
C=CCOc1ccccc1CN(CCc1ccccc1)C(=O)c1cccc(S(C)(=O)=O)c1	none
CSc1cccc(NC(=O)C2CCCN(c3ncnc4c3nc3n4CCCCC3)C2)c1 (stereo not drawn)	none
O=[N+]([O-])c1ccc2cc[nH]c2c1	Scp-1 inhibitor 61.4 | Scp-1 conf inactive | MG interference inactive
Nn1c(CSc2nc3ccccc3o2)nnc1CSc1nc2ccccc2o1	none
O=C(NC12CC3CC(CC(C3)C1)C2)c1cnccn1	Scp-1 inhibitor 50.5 | Scp-1 conf inactive | MG interference inactive
Cc1ccc(S(=O)(=O)NC(=O)c2cccc(Br)c2)cc1	none
Cc1[nH]c(=O)c(C#N)c(C)c1CCC(=O)Nc1cc(S(C)(=O)=O)ccc1Cl	Scp-1 inhibitor 58 | Scp-1 conf inactive | MG interference inactive
O=C(CNC(=O)c1ccccc1)NCC(O)c1ccc([N+](=O)[O-])cc1 (stereo not drawn)	none
Cc1c(C(=O)N2CCN(CCc3ccccn3)CC2)oc2ccc(F)cc12	none
CCn1c(SCC(=O)N2CCc3ccccc32)nnc1-c1c[nH]c2ccccc12	none
O=C(COC(=O)C1CCC(=O)N1)Nc1ccc(Cl)cc1Cl (stereo not drawn)	none
COc1ccc(/C=N/NC(=O)C(Cc2c[nH]c3ccccc23)NC(=O)OCC(C)C)cc1[N+](=O)[O-] (stereo not drawn)	Scp-1 inhibitor 65 | Scp-1 conf inactive | MG interference inactive
COc1cccc(-c2cc(C(=O)NC3CC3)c3ccccc3n2)c1	none
COc1ccc2cc3cc(C(=O)NCc4ccco4)oc3nc2c1	Scp-1 inhibitor 61 | Scp-1 conf 56 | MG interference inactive | Scp-1 Tm shift inactive
O=C(CCCN1C(=O)/C(=C/c2ccccc2)SC1=S)Nc1ccc(C(=O)O)c(O)c1	none
Cc1cc(C)nc(Sc2ncnc(N)c2[N+](=O)[O-])n1	none

Assay outcomes as filed in PubChem BioAssay.
